This note sets out measurements from BindingDB's records for doi:10.1021/jm2005767 (Virginia Commonwealth University, 2011).

The assay concerns the target Prothrombin (Homo sapiens, UniProt P00734). The assay is described as follows: Inhibition of human alpha-thrombin assessed as spectrozyme TH hydrolysis after 10 mins by spectrophotometric analysis. The essentials:
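Human α-thrombin (~5 nM initial) preincubated 10 min with inhibitor (4 μg/ml to 5 mg/ml stocks) at 25 °C. Buffer: 20 mM Tris-HCl pH 7.4, 100 mM NaCl, 2.5 mM CaCl2, 0.1% PEG 8000. Fractional residual activity fitted to logistic equation (Hill slope fixed at 1) for IC50 and efficacy ΔY.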

As a reminder, the IC50 is the point on the concentration scale where inhibition reaches its midpoint. As to `CCOC(=O)c1c(C)oc2cc(OC(=O)N3CCOCC3)c(OS(=O)(=O)O)cc12`, the IC50 was more than 2500 µM.
